Assay outcomes as filed in PubChem.
Shown is part of a subset that was picked to be rich in hits.
RORa inhibitor: RORA (human) inhibition; 0.43% of 65,000 active; inhibition, % at 10 µM; AID 561; CHO-K1 Gal4-RORA LBD luciferase reporter, luminescence; P35398;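 active means inhibition above the mean of all tested compounds plus 3 SD, cut at about 52% in these data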
Target sequence (P35398 whole entry, looked up, the tested form may be a part): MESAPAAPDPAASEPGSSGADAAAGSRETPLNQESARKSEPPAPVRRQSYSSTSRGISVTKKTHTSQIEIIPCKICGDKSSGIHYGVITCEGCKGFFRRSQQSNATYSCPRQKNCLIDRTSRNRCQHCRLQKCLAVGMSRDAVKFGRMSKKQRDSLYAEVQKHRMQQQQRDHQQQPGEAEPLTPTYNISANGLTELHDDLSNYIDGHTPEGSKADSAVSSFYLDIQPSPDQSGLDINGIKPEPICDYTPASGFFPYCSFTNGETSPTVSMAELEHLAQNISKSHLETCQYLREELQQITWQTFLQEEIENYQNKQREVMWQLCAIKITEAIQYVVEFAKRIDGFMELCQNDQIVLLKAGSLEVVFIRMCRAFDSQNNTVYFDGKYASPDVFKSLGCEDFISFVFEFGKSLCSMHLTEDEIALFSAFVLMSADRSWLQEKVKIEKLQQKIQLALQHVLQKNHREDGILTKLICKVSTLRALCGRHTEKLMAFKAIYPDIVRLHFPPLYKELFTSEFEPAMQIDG
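test system = CHO-K1 Gal4-RORA LBD luciferase reporter cells | dosing = 10 µM single point | times = 20 h compound treatment, 37 °C | signal = luciferase luminescence | read-out = % inhibition of basal luciferase versus +RORA/-RORA DMSO controls | benchmarks = mock-transfected cells as 100%, +RORA DMSO cells as 0% | replicates = tested once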
A number is an active result; i = inactive.

SMILES	RORa inhibitor
Cc1sc2ncn(CC(=O)NCC(=O)N3CCC4(CC3)OCCO4)c(=O)c2c1C	i
O=c1[nH]c2ccccc2n1CCCN1CCC(n2c(=O)[nH]c3cc(Cl)ccc32)CC1	i
COCCOC(=O)C1=C(N)Oc2c(c(=O)oc3ccccc23)C1c1ccncc1 (stereo unspecified)	i
CCCNC(=O)N1C2CCC1CC(O)(c1cccnc1)C2 (stereo unspecified)	i
COc1cc2nc(CN3CC=C(c4ccccc4)CC3)[nH]c(=O)c2cc1OC	80
O=C(CN1C2CCC1CC(O)(c1cccnc1)C2)Nc1ccc2c(c1)OCO2 (stereo unspecified)	i
COc1ccc2c(c1)c(C(=O)CN1CCN(C)CC1)c(C)n2Cc1ccccc1	i
CC1(C)CN=C(Nc2nc3ccccc3s2)S1	i
COc1cccc(OC)c1C1=NCC(=O)Nc2c1oc1ccc(Br)cc21	62
CC(C)C(=O)N1CCN(CCN=Cc2c(O)n(C)c(=O)n(C)c2=O)CC1	i
